Test results published in ChEMBL document CHEMBL1782048, “Novel 1-(2-aminopyrazin-3-yl)methyl-2-thioureas as potent inhibitors of mitogen-activated protein kinase-activated protein kinase 2 (MK-2)” (Bioorg Med Chem Lett, 2009).

Experiments:
[1] = biological target: MAP kinase-activated protein kinase 2 (Homo sapiens, UniProt P49137); experiment: Inhibition of MK2 using biotin-LCAYSRALSRQLSSGVSEIRH substrate
[2] = Inhibition of AMPK at 10 uM
[3] = biological target: Ribosomal protein S6 kinase alpha-5 (Homo sapiens) (UniProt O75582); experiment: Inhibition of RPS6KA5 at 10 uM
[4] = biological target: Ribosomal protein S6 kinase alpha-1 (Homo sapiens) (UniProt Q15418); experiment: Inhibition of RPS6KA1 at 10 uM
[5] = Half life in rat; format: ADME, organism-based; conditions: in vivo
Rattus norvegicus = organism: Rattus norvegicus; experiment: Normalized AUC in rat; format: ADME, organism-based; conditions: in vivo
[6] = Oral bioavailability AUC in rat; format: ADME, organism-based; conditions: in vivo
[7] = Clearance in rat; format: ADME, organism-based; conditions: in vivo
THP-1 = experiment: Inhibition of LPS-induced TNFalpha production in human THP1 cells after 4 hrs by ELISA; conditions: THP-1, 4 h
Mus musculus = experiment: Antiinflammatory activity in BALB/c mouse assessed as inhibition of LPS-stimulated TNFalpha production at 10 mg/kg, iv after 1.5 hrs; format: functional
In short: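 Female Balb/c mice, 12 weeks old, dosed iv at 10 mg/kg in DMSO/Cremophor/saline (or vehicle alone) just before injection of 10 µg/mouse LPS (E. coli serotype 0111:B4) plus 800 mg/kg D-galactosamine in saline. Animals euthanized 90 min later; plasma TNF measured by ELISA.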

[8] = biological target: T1, MAP kinase-activated protein kinase 5 (Homo sapiens) (UniProt Q8IW41); experiment: Inhibition of MK5 at 1 uM
T1 sequence (whole entry): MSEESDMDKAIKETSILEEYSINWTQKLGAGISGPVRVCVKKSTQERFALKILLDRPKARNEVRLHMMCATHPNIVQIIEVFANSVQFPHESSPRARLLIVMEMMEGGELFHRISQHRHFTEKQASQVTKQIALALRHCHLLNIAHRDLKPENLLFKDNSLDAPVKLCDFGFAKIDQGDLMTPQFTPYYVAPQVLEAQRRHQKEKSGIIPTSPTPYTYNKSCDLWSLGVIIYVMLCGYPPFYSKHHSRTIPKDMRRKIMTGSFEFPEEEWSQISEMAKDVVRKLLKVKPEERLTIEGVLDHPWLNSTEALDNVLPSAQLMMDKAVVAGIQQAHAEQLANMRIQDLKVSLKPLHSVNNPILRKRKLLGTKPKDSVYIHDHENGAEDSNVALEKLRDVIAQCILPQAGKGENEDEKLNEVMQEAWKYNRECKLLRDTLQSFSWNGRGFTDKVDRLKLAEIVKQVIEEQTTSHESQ

Sequence of MAP kinase-activated protein kinase 2 (P49137 whole entry): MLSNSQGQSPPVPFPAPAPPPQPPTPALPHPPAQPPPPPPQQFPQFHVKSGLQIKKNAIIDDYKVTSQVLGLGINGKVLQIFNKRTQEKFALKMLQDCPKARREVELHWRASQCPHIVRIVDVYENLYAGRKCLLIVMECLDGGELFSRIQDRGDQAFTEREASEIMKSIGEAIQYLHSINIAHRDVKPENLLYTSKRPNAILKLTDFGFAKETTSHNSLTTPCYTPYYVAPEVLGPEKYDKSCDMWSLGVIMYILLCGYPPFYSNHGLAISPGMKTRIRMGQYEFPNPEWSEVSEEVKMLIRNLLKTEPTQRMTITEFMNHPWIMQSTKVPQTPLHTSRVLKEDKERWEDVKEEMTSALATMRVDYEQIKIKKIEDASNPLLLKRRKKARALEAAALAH
Sequence of Ribosomal protein S6 kinase alpha-5 (Homo sapiens) (O75582 whole entry, looked up): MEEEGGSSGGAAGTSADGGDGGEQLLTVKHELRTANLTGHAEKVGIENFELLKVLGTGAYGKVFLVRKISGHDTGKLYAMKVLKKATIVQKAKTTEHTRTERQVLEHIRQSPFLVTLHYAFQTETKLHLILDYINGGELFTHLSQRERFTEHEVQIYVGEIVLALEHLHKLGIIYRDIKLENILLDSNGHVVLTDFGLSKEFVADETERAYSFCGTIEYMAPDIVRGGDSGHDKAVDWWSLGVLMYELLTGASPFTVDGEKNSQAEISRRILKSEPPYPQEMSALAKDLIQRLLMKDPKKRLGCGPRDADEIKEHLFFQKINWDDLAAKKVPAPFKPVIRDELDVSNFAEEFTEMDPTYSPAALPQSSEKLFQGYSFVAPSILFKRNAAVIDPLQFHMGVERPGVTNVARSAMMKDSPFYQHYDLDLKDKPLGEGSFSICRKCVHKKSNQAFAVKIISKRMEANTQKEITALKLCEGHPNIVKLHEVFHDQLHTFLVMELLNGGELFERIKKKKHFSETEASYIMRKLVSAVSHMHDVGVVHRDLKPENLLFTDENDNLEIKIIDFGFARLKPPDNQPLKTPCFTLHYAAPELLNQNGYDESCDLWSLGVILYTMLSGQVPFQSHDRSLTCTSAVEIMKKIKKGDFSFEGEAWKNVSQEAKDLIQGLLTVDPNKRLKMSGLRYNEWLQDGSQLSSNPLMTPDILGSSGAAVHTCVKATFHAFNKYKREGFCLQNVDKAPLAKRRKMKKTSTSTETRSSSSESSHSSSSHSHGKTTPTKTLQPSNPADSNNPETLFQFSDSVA
Sequence of Ribosomal protein S6 kinase alpha-1 (Homo sapiens) (Q15418 whole entry): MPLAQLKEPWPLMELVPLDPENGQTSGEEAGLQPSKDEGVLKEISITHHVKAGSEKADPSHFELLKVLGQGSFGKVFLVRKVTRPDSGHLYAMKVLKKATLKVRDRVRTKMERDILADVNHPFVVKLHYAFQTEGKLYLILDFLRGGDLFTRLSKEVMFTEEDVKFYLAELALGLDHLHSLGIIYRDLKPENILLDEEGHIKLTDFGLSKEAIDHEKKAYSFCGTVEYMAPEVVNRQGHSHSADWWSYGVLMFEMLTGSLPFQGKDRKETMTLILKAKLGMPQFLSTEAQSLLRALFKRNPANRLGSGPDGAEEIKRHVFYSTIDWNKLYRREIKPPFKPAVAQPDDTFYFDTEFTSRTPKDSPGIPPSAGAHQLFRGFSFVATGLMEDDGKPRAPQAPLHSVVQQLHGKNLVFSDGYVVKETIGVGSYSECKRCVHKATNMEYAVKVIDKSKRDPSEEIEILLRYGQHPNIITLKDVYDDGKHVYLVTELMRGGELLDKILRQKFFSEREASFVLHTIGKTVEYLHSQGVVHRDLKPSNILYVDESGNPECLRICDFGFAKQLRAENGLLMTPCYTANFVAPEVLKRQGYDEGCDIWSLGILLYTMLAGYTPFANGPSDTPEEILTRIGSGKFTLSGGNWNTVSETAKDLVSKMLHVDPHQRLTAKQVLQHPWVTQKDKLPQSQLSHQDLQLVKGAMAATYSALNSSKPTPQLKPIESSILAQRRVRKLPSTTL

| SMILES | IC50 [1] [µM] | other results |
| --- | --- | --- |
| Nc1ncc(Cl)nc1CNC(=S)Nc1ccc(Cl)cc1Cl | 4.3 |  |
| Nc1ncc(Cl)nc1CNC(=S)NC1CCCCCC1 | 35 |  |
| Cc1cnc(N)c(CNC(=S)Nc2ccc(NC(=O)Oc3ccccc3)cc2)n1 | 0.73 |  |
| Nc1ncc(Cl)nc1CNC(=S)NCCc1ccccc1 | > 50 |  |
| Cc1ccc(NC(=S)NCc2nc(Cl)cnc2N)cc1 | 2.7 |  |
| CCOc1nc(N)c(CNC(=S)Nc2ccccc2)nc1Cl | > 50 |  |
| Nc1ncc(Cl)nc1CNC(=S)Nc1ccc(Br)cc1 | 3.1 |  |
| Nc1ncc(Cl)nc1CNC(=S)Nc1cc(Cl)cc(Cl)c1 | 27 |  |
| Nc1ncc(Cl)nc1CNC(=S)Nc1cccc2ccccc12 | 3.2 |  |
| CC(C)(C)NC(=S)NCc1nc(Cl)cnc1N | 2.5 |  |
| CC(C)(C)OC(=O)Nc1ccc(NC(=S)NCc2nc(C3CC3)cnc2N)cc1 |  | IC50 (THP-1): 3.2 µM |
| CC(C)NC(=S)NCc1nc(Cl)cnc1N | 13 |  |
| CCc1cnc(N)c(CNC(=S)Nc2ccc(NC(=O)OC(C)(C)C)cc2)n1 |  | IC50 (THP-1): 4 µM |
| CCCc1cnc(N)c(CNC(=S)Nc2ccc3[nH]c(=O)oc3c2)n1 |  | half-life [5]: 18 min; inhibition [8]: > 70%; AUC/dose (Rattus norvegicus): 0.3 µM·kg·h/mg; bioavailability [6]: 8%; clearance [7]: 12.9 mL/min/kg; IC50 (THP-1): 0.75 µM; inhibition in vivo at 10 mg/kg (Mus musculus): 70% |
| Nc1ncc(Cl)nc1CNC(=S)NC(=O)c1ccccc1 | 91 |  |
| CC(C)(C)NC(=O)Nc1ccc(NC(=S)NCc2nc(C3CC3)cnc2N)cc1 |  | IC50 (THP-1): 1.4 µM |
| CCCCc1cnc(N)c(CNC(=S)Nc2ccc3[nH]c(=O)oc3c2)n1 |  | IC50 (THP-1): 3.8 µM |
| Nc1ncc(Cl)nc1CNC(=S)Nc1cccc(Cl)c1 | 11.3 |  |
| Cc1cnc(N)c(CNC(=S)Nc2ccc(NC(=O)c3ccccc3)cc2)n1 | 0.58 |  |
| Nc1ncc(Cl)nc1CNC(=S)Nc1ccccc1F | 2 |  |

Continued, in another order:

| IC50 [1] [µM] | SMILES | other results |
| --- | --- | --- |
| > 50 | CSc1nc(N)c(CNC(=S)Nc2ccccc2)nc1Cl |  |
| 3.8 | Cc1cnc(N)c(CNC(=S)Nc2ccc(NC(=O)Cc3ccccc3)cc2)n1 |  |
| 15 | Cc1cnc(N)c(CNC(=S)Nc2ccc3[nH]c(=O)[nH]c3c2)n1 |  |
| > 20 | Cc1cnc(N)c(CNC(=S)Nc2ccc3c(c2)[nH]c(=O)n3C)n1 |  |
| 53 | Nc1ncc(Cl)nc1CNC(=S)NC1CCCC1 |  |
| 12 | Nc1ncc(Cl)nc1CNC(=S)NC1CC1 |  |
| 0.045 | CCCc1cnc(N)c(CNC(=S)Nc2ccc(NC(=O)OC(C)(C)C)cc2)n1 | inhibition [2]: > 70%; inhibition [3]: > 70%; inhibition [4]: > 70%; half-life [5]: 48 min; AUC/dose (Rattus norvegicus): 3.3 µM·kg·h/mg; bioavailability [6]: 19%; clearance [7]: 2.5 mL/min/kg; IC50 (THP-1): 3 µM; inhibition in vivo at 10 mg/kg (Mus musculus): 62% |
| 2 | Nc1ccc(NC(=S)NCc2nc(Cl)cnc2N)cc1 |  |
| 14 | Cc1cnc(N)c(CNC(=S)Nc2ccc3oc(=O)[nH]c3c2)n1 |  |
| 9.3 | Cc1cccc(NC(=S)NCc2nc(Cl)cnc2N)c1 |  |
| > 50 | CCN(CC)CCCNC(=S)NCc1nc(Cl)cnc1N |  |
| 36 | Nc1ncc(Cl)nc1CNC(=S)NCc1ccccc1 |  |
| 3.6 | Cc1ccccc1NC(=S)NCc1nc(Cl)cnc1N |  |
| > 50 | CN(C)c1nc(N)c(CNC(=S)Nc2ccccc2)nc1Cl |  |
| 1.1 | Nc1ncc(Cl)nc1CNC(=S)Nc1ccccc1Cl |  |
| 15 | Cc1cnc(N)c(CNC(=S)Nc2ccc3[nH]c(=O)sc3c2)n1 |  |
| > 20 | Nc1ncc(Cl)nc1CNC(=S)Nc1ccccc1-c1ccccc1 |  |
| 3.7 | Nc1ncc(Cl)nc1CNC(=S)Nc1ccc(Cl)cc1 |  |
| > 50 | Nc1ncc(C(F)(F)F)nc1CNC(=S)Nc1ccccc1 |  |
| > 40 | Nc1ncc(Cl)nc1CNC(=S)Nc1ccc(-n2cnnn2)cc1 |  |
| 40 | Nc1ncc(Cl)nc1CNC(=S)Nc1ccc(Cl)c(Cl)c1 |  |
| 0.015 | Nc1ncc(C2CC2)nc1CNC(=S)Nc1ccc2[nH]c(=O)oc2c1 | IC50 (THP-1): 1.7 µM; inhibition in vivo at 10 mg/kg (Mus musculus): 75% |
| 27 | Cc1cnc(N)c(CNC(=S)Nc2ccc3c(c2)CC(=O)N3)n1 |  |
